Shown are actives, neighbours in structure and some others; about 4.9% of the full set was active somewhere.
STAT1 blocker: STAT1 signaling inhibition; inhibition, % at 5.5 µM; NIH 3T3 STAT1-luciferase reporter, IFN-gamma, luminescence; 200,000 compounds, 0.35% hits;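 active means inhibition above a set limit, the mean inhibition across all tested compounds plus 3 SD, cut at about 34% in these data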;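 further: 0% = IFN-gamma with DMSO and 100% = IFN-gamma with 300 µM nifuroxazide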
FLuc inhib CS: counter-screen for luciferase assay inhibitors: firefly luciferase inhibition. P08659. ATPLite firefly luciferase biochemical luminescence, 10 min. inhibition, % at 10 µM. 200,000 compounds, 1.5% hits;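 active means inhibition above about 50% when tested at 10 µM, limit read from the data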
Target sequence (P08659 whole entry, looked up): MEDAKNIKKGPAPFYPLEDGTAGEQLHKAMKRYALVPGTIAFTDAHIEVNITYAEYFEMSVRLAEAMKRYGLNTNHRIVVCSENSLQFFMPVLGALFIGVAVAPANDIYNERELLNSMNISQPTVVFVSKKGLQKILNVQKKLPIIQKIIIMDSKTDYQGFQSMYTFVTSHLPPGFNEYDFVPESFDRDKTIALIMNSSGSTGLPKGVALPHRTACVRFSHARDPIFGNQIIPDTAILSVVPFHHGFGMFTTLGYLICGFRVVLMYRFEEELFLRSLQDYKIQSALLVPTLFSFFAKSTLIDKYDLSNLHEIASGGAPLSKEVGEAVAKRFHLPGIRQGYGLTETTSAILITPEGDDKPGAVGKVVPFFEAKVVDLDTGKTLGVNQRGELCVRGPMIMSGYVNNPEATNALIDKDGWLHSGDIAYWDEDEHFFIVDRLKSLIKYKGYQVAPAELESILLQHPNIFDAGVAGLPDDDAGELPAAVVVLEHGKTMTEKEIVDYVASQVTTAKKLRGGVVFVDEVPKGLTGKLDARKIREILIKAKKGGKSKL
STAT3 inh-1: STAT3 signaling inhibition. inhibition, % at 5.5 µM. 190,000 compounds, 0.89% hits. U3A cells, IL-6 STAT3-luciferase reporter, luminescence; host cell line lacks STAT1;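 active means inhibition above the mean inhibition across all screened compounds plus 3 SD, cut at about 44% in these data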;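 further: 0% = DMSO only wells and 100% = 100 µM nifuroxazide control wells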
FLuc stim CS: affects firefly luciferase, flagging false hits in luciferase stimulation screens; ATPlite luciferase biochemical, luminescence, 10 min; 0 = ATP-free wells, 1 = DMSO control; activation factor at 10 µM; 200,000 tested, under 10 active; AID 1027;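 active means luciferase activation factor, scaled between plate controls, of at least 2 with compound at 10 µM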
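Assay system: Luciferase/luciferin detection reagent, cell-free biochemical luciferase assay / Also added: ATP substrate / Schedule: 10 min at ambient temperature / Measured by: luminescence measurement of luciferase light output / Benchmarks: low control with PBS replacing ATP, high control enzyme plus ATP without compound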
STAT1 act: STAT1 signaling activation; NIH 3T3 STAT1-luciferase reporter, IFN-gamma, luminescence; 100% = IFN-gamma alone, no compound; activation (% of control), % at 5.5 µM; 200,000 compounds, 2.6% hits; AID 932;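 active means activation above the screen-wide mean activation plus 3 SD, cut at about 130% in these data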;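 further: raw ratio to IFN-gamma control signal so 100% means no change and 0% no light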
STAT3 activator: activators of IL-6 induced STAT3 signaling | activation (% of control), % at 5.6 µM | U3A cells, IL-6 STAT3-luciferase reporter, luminescence; 100% = signal with IL-6 EC80 alone | 190,000 compounds, 0.91% hits;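 active means activation above the screen-wide mean of compound activation plus 3 SD, cut at about 130% in these data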;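 further: 0% = background luminescence of wells with medium and substrate only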
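Material: STAT3-luciferase reporter U3A cells; Probe or stimulus: IL-6 (33 ng/mL); Incubation: compound pre-incubation 1 h before IL-6, then 6 h stimulation at 37 °C; Technique: luminescence from STAT3-driven luciferase reporter; Evaluation: % activation versus median of IL-6-stimulated wells; Controls: IL-6-only high control.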
STAT3 inh-2: confirmation of STAT3 signaling inhibitors | shares compounds with STAT3 inh-1 | U3A cells, IL-6 STAT3 luciferase reporter, luminescence; cell line lacks STAT1 | inhibition, % at 5.7 µM | 1,200 compounds, 45% hits | AID 1265;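 active means inhibition above the hit cutoff computed for the primary STAT3 screen, cut at about 44% in these data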;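 further: 0% = IL-6 plus DMSO and 100% = IL-6 plus nifuroxazide control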
NFkB inh 2: NF-kappaB inhibition in STAT3 inhibitor counter-screen. shares compounds with STAT3 inh-1. HEK293T NF-kB luciferase reporter, TNF-alpha induced. inhibition, % at 5.7 µM. 1,200 compounds, 36% hits;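 active means inhibition above the mean of solvent-only control wells plus 3 SD, cutoff set per campaign, cut at about 13% in these data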;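 further: 0% = TNF-alpha with DMSO and 100% = TNF-alpha with MG high control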
STAT1 inh 2: STAT1 inhibition in STAT3 inhibitor counter-screen. NIH 3T3 STAT1-luciferase reporter, IFN-gamma induced, luminescence. inhibition, % at 5.7 µM. 1,200 compounds, 27% hits. AID 1317. shares compounds with STAT3 inh-1;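 active means inhibition above the mean plus 3 SD of solvent-only control wells, limit set per screening run, cut at about 16% in these data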;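 further: 0% = DMSO with IFN-gamma and 100% = nifuroxazide control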
Active calls of the source: *; ! = not confirmed by another sample.

CCN1/C(=C/c2ccc3ccccc3[n+]2CC)C=Cc2ccccc21 was read as STAT1 blocker 29, FLuc inhib CS 14, STAT3 inh-1 92*, FLuc stim CS 0.9, STAT1 act 73, STAT3 activator 23, STAT3 inh-2 90*, NFkB inh 2 52* and STAT1 inh 2 22*.
`Cc1ccc(-c2cn(-c3ccccc3)c3[n+]2CCCS3)cc1` gave STAT1 blocker 28, FLuc inhib CS -5, STAT3 inh-1 57*, FLuc stim CS 1.1, STAT1 act 74, STAT3 activator 51, STAT3 inh-2 50*, NFkB inh 2 -1 and STAT1 inh 2 28*.
`COc1ccc(NC(=O)c2c(Nc3ccccc3)sc(C(=O)c3ccc(F)cc3)c2N)cc1` gave STAT1 blocker 24, FLuc inhib CS -4, STAT3 inh-1 61*, FLuc stim CS 1, STAT1 act 78, STAT3 activator 50, STAT3 inh-2 37, NFkB inh 2 35* and STAT1 inh 2 43*.
O=C(Cc1c(F)cccc1Cl)N(Cc1ccccc1)c1ccccn1 was read as STAT1 blocker 6, FLuc inhib CS -5, STAT3 inh-1 -10, FLuc stim CS 1, STAT1 act 92 and STAT3 activator 113.
For CCCCn1c(N)c(N(CC)C(=O)c2cccc(OC)c2)c(=O)[nH]c1=O the results were STAT1 blocker 1, FLuc inhib CS -5, STAT3 inh-1 2, FLuc stim CS 1.1, STAT1 act 98 and STAT3 activator 105.
For COc1ccccc1-n1c(-c2ccccc2)c[n+]2c1CCc1ccccc1-2 the results were STAT1 blocker 34*!, FLuc inhib CS -2, STAT3 inh-1 86*, FLuc stim CS 1, STAT1 act 67, STAT3 activator 34, STAT3 inh-2 74*, NFkB inh 2 8 and STAT1 inh 2 21*.
`COc1ccc(OC)c(Nc2nc(-c3sc(NC(=O)c4ccccc4)nc3C)cs2)c1` gave STAT1 blocker 8, FLuc inhib CS -7, STAT3 inh-1 16, FLuc stim CS 1.1, STAT1 act 92 and STAT3 activator 95.
For CN(C)c1ccc(-c2n(C)c3ccccc3[n+]2C)cc1 the results were STAT1 blocker 19, FLuc inhib CS 2, STAT3 inh-1 74*, FLuc stim CS 1, STAT1 act 83, STAT3 activator 40, STAT3 inh-2 65*, NFkB inh 2 -7 and STAT1 inh 2 24*.
For O=C(CCc1ccc(S(=O)(=O)N2CCOCC2)cc1)Nc1nc(COc2ccccc2)cs1 the results were STAT1 blocker 9, FLuc inhib CS -6, STAT3 inh-1 46*, FLuc stim CS 1.1, STAT1 act 92, STAT3 activator 64, STAT3 inh-2 28, NFkB inh 2 4 and STAT1 inh 2 9.
`O=C(O)c1ccc2nc(-c3ccccc3)sc2c1` gave STAT1 blocker 36*, FLuc inhib CS 44, STAT3 inh-1 79*, FLuc stim CS 0.6, STAT1 act 68, STAT3 activator 36, STAT3 inh-2 46*, NFkB inh 2 18* and STAT1 inh 2 -30.
`CCOC(=O)Cn1c2c(c(=N)c3c1CCC3)CCC2` gave STAT1 blocker 0, FLuc inhib CS -2, STAT3 inh-1 0, FLuc stim CS 1, STAT1 act 100 and STAT3 activator 102.
CC(C)OC(=O)CCC(=O)Nc1nc2ccccc2s1 was read as STAT1 blocker -17, FLuc inhib CS -7, STAT3 inh-1 -7, FLuc stim CS 1.1, STAT1 act 116 and STAT3 activator 110.
For NC(=O)c1ccccc1N/C=C/C(=O)c1ccccc1 the results were STAT1 blocker 9, FLuc inhib CS 89*, STAT3 inh-1 49*, FLuc stim CS 0.1, STAT1 act 91, STAT3 activator 61, STAT3 inh-2 17, NFkB inh 2 -23 and STAT1 inh 2 -132.
For CCCCOc1ccc(C(=O)Nc2ccc(SC(F)F)cc2)cc1OC the results were STAT1 blocker -3, FLuc inhib CS -5, STAT3 inh-1 -11, FLuc stim CS 1, STAT1 act 103 and STAT3 activator 107.
For N=c1c2c(n(Cc3ccccc3)c3c1CCC3)CCC2 the results were STAT1 blocker 26, FLuc inhib CS -7, STAT3 inh-1 49*, FLuc stim CS 1.1, STAT1 act 77, STAT3 activator 62, STAT3 inh-2 35, NFkB inh 2 2 and STAT1 inh 2 24*.
COc1cc(SC)ccc1C(=O)Nc1nccs1 was read as STAT1 blocker 31, FLuc inhib CS 92*, STAT3 inh-1 58*, FLuc stim CS 0.1, STAT1 act 70, STAT3 activator 52, STAT3 inh-2 31, NFkB inh 2 -4 and STAT1 inh 2 -85.
Screening COC(=O)CSc1ncnc2c1sc1nc3c(cc12)COC(C)(C)C3 returned STAT1 blocker 23, FLuc inhib CS 12, STAT3 inh-1 44*, FLuc stim CS 0.9, STAT1 act 79, STAT3 activator 66, STAT3 inh-2 44*, NFkB inh 2 18* and STAT1 inh 2 28*.
Screening CC(C)OC(=O)c1cccnc1N1CCN(c2cccc(Cl)c2)CC1 returned STAT1 blocker 0, FLuc inhib CS -8, STAT3 inh-1 -8, FLuc stim CS 1.1, STAT1 act 100 and STAT3 activator 110.
CC(=O)c1c(C)[nH]c(C(=O)OCC(=O)Nc2ccc(Cl)cc2[N+](=O)[O-])c1C was read as STAT1 blocker 27, FLuc inhib CS -4, STAT3 inh-1 57*, FLuc stim CS 1, STAT1 act 75, STAT3 activator 50, STAT3 inh-2 73*, NFkB inh 2 28* and STAT1 inh 2 28*.
Screening CC(C)[C@H](NC(=O)c1ccccc1Cl)C(=O)OCc1cc(=O)n2cc(Br)ccc2n1 returned STAT1 blocker -1, FLuc inhib CS 2, STAT3 inh-1 -7, FLuc stim CS 1, STAT1 act 99 and STAT3 activator 109.
Screening C=CCOc1ccc(CNc2ccc3[nH]c(=O)[nH]c3c2)cc1OC returned STAT1 blocker -2, FLuc inhib CS -1, STAT3 inh-1 0, FLuc stim CS 1, STAT1 act 102 and STAT3 activator 103.

Source: PubChem
